Three molecules from ChEMBL document CHEMBL1138761, “Exploring the binding mode of semicarbazide-sensitive amine oxidase/VAP-1: identification of novel substrates with insulin-like activity” (J Med Chem, 2004) can be followed below.

Structures are written as SMILES. “And” between values parts separate entries of the source, which are not always exact repeats. Equal values may be shown once.

A short description of experiment [1]: Ratio of Vmax/Km for human, mouse or rat SSAO. A digest of the protocol:
(§1)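 Crude membranes from human, rat or mouse adipocytes, made by hypo-osmotic lysis in 20 mM HES buffer with antiproteases (around 50 µg protein/assay). Incubated 30 min at 37 °C over a range of amine concentrations. H2O2 read spectrophotometrically with peroxidase, homovanillic acid and aminoantipyrine at 498 nm. Km and Vmax taken from Eadie-Hofstee plots; Vmax/Km ratio also given. Means ± SEM of 3-4 experiments.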

A short description of experiment [2]: Maximum velocity for semicarbazide-sensitive amine oxidase (SSAO) of human, mouse or rat crude membranes. Type of experiment: cell membranes. Particulars: Membrane. A digest of the protocol:
as §1

For the molecule `NCc1cccc2ccccc12`, in experiment [1], the Ratio is 0.28 and 0.66 and 0.5.

Turning to `COc1cccc(CN)c1OC`, the Vmax (nmol/min/mg protein) in experiment [2] is 1.1 and 3.2.

Take `NCc1ccc(S(N)(=O)=O)cc1`: the Ratio in experiment [1] is 0.007 and 0.01.
